Here are results for seven compounds from ChEMBL document CHEMBL1777792, “Synthesis and evaluation of indole-based new scaffolds for antimicrobial activities--identification of promising candidates” (Bioorg Med Chem Lett, 2011).

Test [1] deals with Candida albicans. Nature of the test: Antifungal activity against Candida albicans in yeast extract-peptone-glucose medium at 250 ug/ml after 48 hrs by disc diffusion assay in presence of rhodamine 6G.
Test [2] relates to Candida albicans. Nature of the test: Antifungal activity against Candida albicans in yeast extract-peptone-glucose medium at 250 ug/ml after 48 hrs by disc diffusion assay in presence of 100 ug/ml of calcofluor white. Format: functional. The method, boiled down: (§1)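 C. albicans cells at a set number were spread on YEPD agar, either plain or containing the cell-wall disruptant named in the line (SDS, Congo red or calcofluor white). Compound solution, or the reference solvent as control, was spotted onto 0.5 cm discs placed on the lawn. Plates were incubated at 30 °C and the inhibition zone diameter was measured.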

Test [3] concerns Candida albicans. Nature of the test: Antifungal activity against Candida albicans in yeast extract-peptone-glucose medium at 250 ug/ml after 48 hrs by disc diffusion assay. The format is functional. The note with it: read-out: DIZ. The method, boiled down:
as §1

Test [4] has as its system Escherichia coli. Nature of the test: Antibacterial activity against Escherichia coli harboring ampicillin-resistance gene encoding plasmid at 333 ug/ml after 24 hrs by disc diffusion assay. Format: functional. The note with it: read-out: DIZ. The method, boiled down: (§2)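 Disc diffusion used an E. coli strain carrying a plasmid that encodes an ampicillin-resistance gene. Inhibition zone diameters were recorded and compared against the corresponding solvent controls.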

In test [5] the test system is Candida albicans. Kind of test: Antifungal activity against Candida albicans in yeast extract-peptone-glucose medium at 250 ug/ml after 48 hrs by disc diffusion assay in presence of 0.01% of sodium dodecylsulphate. The format is functional. The note with it: read-out: DIZ. The method, boiled down: as §1
Test [6] has as its system Candida albicans. Kind of test: Antifungal activity against Candida albicans in yeast extract-peptone-glucose medium at 250 ug/ml after 48 hrs by disc diffusion assay in presence of 150 ug/ml of congo red. The format is functional. The method, boiled down:
as §1

Test [7] concerns Candida albicans. Nature of the test: Antifungal activity against Candida albicans in yeast extract-peptone-glucose medium at 375 ug/ml after 48 hrs by disc diffusion assay. The format is functional. The note with it: read-out: DIZ. The procedure, abridged: as §1
In test [8] the test system is Candida albicans. Nature of the test: Antifungal activity against Candida albicans in yeast extract-peptone-glucose medium at 375 ug/ml after 48 hrs by disc diffusion assay in presence of rhodamine 6G.
Test [9] relates to Escherichia coli. Nature of the test: Antibacterial activity against Escherichia coli harboring ampicillin-resistance gene encoding plasmid at 500 ug/ml after 24 hrs by disc diffusion assay. The format is functional. The following applies: read-out: DIZ. The method, boiled down:
as §2

The subject of test [10] is Candida albicans. Nature of the test: Antifungal activity against Candida albicans in yeast extract-peptone-glucose medium at 375 ug/ml after 48 hrs by disc diffusion assay in presence of 0.01% of sodium dodecylsulphate. Format: functional. The note with it: read-out: DIZ. The procedure, abridged:
as §1

In test [11] the test system is Candida albicans. Nature of the test: Antifungal activity against Candida albicans in yeast extract-peptone-glucose medium at 375 ug/ml after 48 hrs by disc diffusion assay in presence of 100 ug/ml of calcofluor white. The format is functional. The method, boiled down: as §1
Test [12] has as its system Candida albicans. Kind of test: Antifungal activity against Candida albicans in yeast extract-peptone-glucose medium at 375 ug/ml after 48 hrs by disc diffusion assay in presence of 150 ug/ml of congo red. Format: functional. The procedure, abridged:
as §1

The test system of test [13] is Candida albicans. Nature of the test: Antifungal activity against Candida albicans in yeast extract-peptone-glucose medium at 500 ug/ml after 48 hrs by disc diffusion assay. Format: functional. The following applies: read-out: DIZ. The method, boiled down:
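Solid-phase assay on YEPD agar spread with a set number of C. albicans cells. Compound solution and reference solvent spotted onto 0.5 cm discs. Plates incubated at 30 °C, and inhibition zone diameter measured against solvent control.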

Test [14] concerns Candida albicans. Kind of test: Antifungal activity against Candida albicans in yeast extract-peptone-glucose medium at 500 ug/ml after 48 hrs by disc diffusion assay in presence of rhodamine 6G.
Test [15] relates to Candida albicans. Kind of test: Antifungal activity against Candida albicans in yeast extract-peptone-glucose medium at 500 ug/ml after 48 hrs by disc diffusion assay in presence of 100 ug/ml of calcofluor white. The format is functional. The procedure, abridged: (§3)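 Disc diffusion on YEPD agar containing a cell-wall-disrupting agent (SDS, Congo red or calcofluor white) and spread with a set number of C. albicans cells. Compound and reference solvent spotted on 0.5 cm discs. Incubated at 30 °C, then inhibition zone diameter measured against solvent.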

Test [16] concerns Candida albicans. Kind of test: Antifungal activity against Candida albicans in yeast extract-peptone-glucose medium at 500 ug/ml after 48 hrs by disc diffusion assay in presence of 150 ug/ml of congo red. Format: functional. The procedure, abridged:
as §3

Test [17] concerns Candida albicans. Kind of test: Antifungal activity against Candida albicans in yeast extract-peptone-glucose medium at 500 ug/ml after 48 hrs by disc diffusion assay in presence of 0.01% of sodium dodecylsulphate. Format: functional. The note with it: read-out: DIZ. The procedure, abridged: as §3
In test [18] the test system is Candida albicans. Nature of the test: Antifungal activity against Candida albicans in yeast extract-peptone-glucose medium at 300 ug/ml after 48 hrs by disc diffusion assay in presence of 150 ug/ml of congo red. The format is functional. The method, boiled down:
as §1

Test [19] concerns Candida albicans. Kind of test: Antifungal activity against Candida albicans in yeast extract-peptone-glucose medium at 300 ug/ml after 48 hrs by disc diffusion assay in presence of 0.01% of sodium dodecylsulphate. Format: functional. The following applies: read-out: DIZ. The procedure, abridged: as §1
For test [20], the system named is Escherichia coli. Nature of the test: Antibacterial activity against Escherichia coli harboring ampicillin-resistance gene encoding plasmid at 300 ug/ml after 24 hrs by disc diffusion assay. The format is functional. The following applies: read-out: DIZ. The method, boiled down:
as §2

Test [21] relates to Candida albicans. Kind of test: Antifungal activity against Candida albicans in yeast extract-peptone-glucose medium at 300 ug/ml after 48 hrs by disc diffusion assay in presence of […]. Format: functional. The procedure, abridged: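 This is a C. albicans disc diffusion on YEPD agar containing rhodamine 6G, a substrate of the Cdr1p/Cdr2p ATP-dependent efflux pumps, to test for enhanced R6G toxicity. A set number of cells was spread, and 0.5 cm discs were spotted with compound solution or reference solvent. Plates were incubated at 30 °C and the zone diameter was measured.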

Test [22] concerns Escherichia coli. Kind of test: Antibacterial activity against Escherichia coli harboring ampicillin-resistance gene encoding plasmid at 250 ug/ml after 24 hrs by disc diffusion assay. The format is functional. The following applies: read-out: DIZ. The procedure, abridged:
as §2

Test [23] concerns Candida albicans. Nature of the test: Antifungal activity against Candida albicans in yeast extract-peptone-glucose medium at 300 ug/ml after 48 hrs by disc diffusion assay. Format: functional. The note with it: read-out: DIZ. The method, boiled down: as §1

For the compound `O=C(C(=O)N1CCOCC1)c1cn(CCCCn2cc(C(=O)C(=O)N3CCOCC3)c3ccccc32)c2ccccc12`, the “diameter of the inhibition zone (DIZ)” value with Candida albicans [1] is 7.5 mm; in the test with Candida albicans [2], 7.5 mm; in the test on Candida albicans [6], 5 mm. Also, the zone of inhibition at 250 µg/mL with Candida albicans [3] was 6 mm; in the test with Candida albicans [5], 7 mm. Besides, in the test with Escherichia coli [4], the zone of inhibition at 333 µg/mL worked out at 10 mm.
`O=C(C(=O)N1CCCC1)c1cn(CCCCCn2cc(C(=O)C(=O)N3CCCC3)c3ccccc32)c2ccccc12`: the values for the zone of inhibition at 375 µg/mL in the test on Candida albicans [7] and in the test on Candida albicans [10] were 5.5 mm and 6 mm, respectively. Moreover, the “diameter of the inhibition zone (DIZ)” value is reported as 6.5 mm in the test with Candida albicans [8], 5.5 mm in the test on Candida albicans [11] and 8 mm in the test with Candida albicans [12]. For the same compound, the zone of inhibition at 500 µg/mL in the test with Escherichia coli [9] is 8 mm.
With `O=C(C(=O)N1CCCCC1)c1cn(CCCn2cc(C(=O)C(=O)N3CCCCC3)c3cc(Br)ccc32)c2ccc(Br)cc12`, the values for the zone of inhibition at 500 µg/mL with Candida albicans [13], with Escherichia coli [9] and in the test with Candida albicans [17] were 6 mm, 9 mm and 8 mm, respectively. Besides, the “diameter of the inhibition zone (DIZ)” value in the test with Candida albicans [14] is on record as 7.5 mm; in the test with Candida albicans [15] it was 6.5 mm; in the test on Candida albicans [16], 9.5 mm.
In the case of `O=C(C(=O)N1CCCCC1)c1cn(Cc2ccc(Cn3cc(C(=O)C(=O)N4CCCCC4)c4ccccc43)cc2)c2ccccc12`, the figures for the “diameter of the inhibition zone (DIZ)” value in the test on Candida albicans [18] and in the test on Candida albicans [21] were 7.5 mm and 6 mm, respectively. The zone of inhibition at 300 µg/mL in the test with Candida albicans [19] came to 7.5 mm; in the test with Escherichia coli [20], 9 mm.
`O=C(C(=O)N1CCOCC1)c1cn(Cc2ccc(Cn3cc(C(=O)C(=O)N4CCOCC4)c4ccccc43)cc2)c2ccccc12`: the “diameter of the inhibition zone (DIZ)” value in the test on Candida albicans [1], with Candida albicans [2] and in the test with Candida albicans [6] was 6 mm in each case. For the same compound, the figures for the zone of inhibition at 250 µg/mL in the test with Candida albicans [3], with Candida albicans [5] and with Escherichia coli [22] were 6.5 mm, 6.5 mm and 10.5 mm, respectively.
Consider `OC(Cn1cncn1)(Cn1cncn1)c1ccc(F)cc1F` [FLUCONAZOLE], for which the zone of inhibition at 300 µg/mL in the test with Candida albicans [23] is 15 mm.
On the same count and under the same terms, as for `Clc1ccc(COC(Cn2ccnc2)c2ccc(Cl)cc2Cl)c(Cl)c1` (stereo not given) [MICONAZOLE], the figure is 12 mm.
